From ChEMBL document CHEMBL4145508 (Eur J Med Chem, 2018)
Activity calls are given as the source filed them. The calls are words filed in the database; no cut-off is given here.

Experiments:
[1] = system: Influenza A virus; assay: Antiviral activity against influenza A virus chicken/china/1220/2012(H5N1) infected in chicken embryo fibroblasts assessed as effect on embryo survival at 2.5 mmol/L preincubated with virus for 1 hr followed by viral infection measured after […]; format: functional, organism-based
[2] = system: Influenza A virus; assay: Antiviral activity against influenza A virus chicken/china/1220/2012(H5N1) infected in chicken embryo fibroblasts assessed as effect on embryo survival at 10 mmol/L preincubated with virus for 1 hr followed by viral infection measured after […]; format: functional, organism-based
[3] = system: Influenza A virus; assay: Antiviral activity against influenza A virus duck/Guangdong/674/2014(H5N6) infected in chicken embryo fibroblasts assessed as effect on embryo survival at 0.0390625 mmol/L preincubated with virus for 1 hr followed by viral infection measured after […]; format: functional, organism-based
[4] = system: Influenza A virus; assay: Antiviral activity against influenza A virus duck/Guangdong/674/2014(H5N6) infected in chicken embryo fibroblasts assessed as effect on embryo survival at 2.5 mmol/L preincubated with virus for 1 hr followed by viral infection measured after […]; format: functional, organism-based
[5] = system: Influenza A virus; assay: Antiviral activity against influenza A virus chicken/china/1220/2012(H5N1) infected in chicken embryo fibroblasts assessed as effect on embryo survival at 0.15625 mmol/L preincubated with virus for 1 hr followed by viral infection measured after […]; format: functional, organism-based
[6] = biological target: T1, Neuraminidase (Influenza A virus, UniProt B4URF0); design: species or system chicken/china/1220/2012(H5N1)
[7] = system: Influenza A virus; assay: Antiviral activity against influenza A virus duck/Guangdong/674/2014(H5N6) infected in chicken embryo fibroblasts assessed as effect on embryo survival at 0.625 mmol/L preincubated with virus for 1 hr followed by viral infection measured after […]; format: functional, organism-based
[8] = system: Influenza A virus; assay: Antiviral activity against influenza A virus duck/Guangdong/674/2014(H5N6) infected in chicken embryo fibroblasts assessed as reduction in viral cytopathic effect preincubated with virus for 1 hr followed by viral infection measured after 2 days by CCK-8 assay; format: functional, organism-based
[9] = system: Influenza A virus; assay: Antiviral activity against influenza A virus chicken/china/1220/2012(H5N1) infected in chicken embryo fibroblasts assessed as reduction in viral cytopathic effect preincubated with virus for 1 hr followed by viral infection measured after 2 days by CCK-8 assay; format: functional, organism-based
[10] = Cytotoxicity against chicken embryo fibroblasts assessed as reduction in cell viability after 2 days by CCK-8 assay; format: cell-based, Gallus gallus, Fibroblast
How it was run: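 Chicken embryo fibroblasts grown 24 h at 37 °C, then exposed without virus to compounds dissolved in water and serially diluted 3-fold in DMEM. Incubation was at 37 °C under 5% CO₂, with viability read by CCK-8 at 2 days. CC₅₀, the concentration giving a 50% drop in viability, was fitted from the concentration curve.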

[11] = biological target: T1, Neuraminidase; design: species or system duck/Guangdong/674/2014(H5N6)
[12] = system: Influenza A virus; assay: Antiviral activity against influenza A virus duck/Guangdong/674/2014(H5N6) infected in chicken embryo fibroblasts assessed as effect on embryo survival at 0.15625 mmol/L preincubated with virus for 1 hr followed by viral infection measured after […]; format: functional, organism-based
[13] = system: Influenza A virus; assay: Antiviral activity against influenza A virus duck/Guangdong/674/2014(H5N6) infected in chicken embryo fibroblasts assessed as effect on embryo survival at 10 mmol/L preincubated with virus for 1 hr followed by viral infection measured after […]; format: functional, organism-based
[14] = system: Influenza A virus; assay: Antiviral activity against influenza A virus chicken/china/1220/2012(H5N1) infected in chicken embryo fibroblasts assessed as effect on embryo survival at 0.625 mmol/L preincubated with virus for 1 hr followed by viral infection measured after […]; format: functional, organism-based
[15] = system: Influenza A virus; assay: Antiviral activity against influenza A virus chicken/china/1220/2012(H5N1) infected in chicken embryo fibroblasts assessed as effect on embryo survival at 0.0390625 mmol/L preincubated with virus for 1 hr followed by viral infection measured after […]; format: functional, organism-based

T1 sequence (B4URF0 whole entry): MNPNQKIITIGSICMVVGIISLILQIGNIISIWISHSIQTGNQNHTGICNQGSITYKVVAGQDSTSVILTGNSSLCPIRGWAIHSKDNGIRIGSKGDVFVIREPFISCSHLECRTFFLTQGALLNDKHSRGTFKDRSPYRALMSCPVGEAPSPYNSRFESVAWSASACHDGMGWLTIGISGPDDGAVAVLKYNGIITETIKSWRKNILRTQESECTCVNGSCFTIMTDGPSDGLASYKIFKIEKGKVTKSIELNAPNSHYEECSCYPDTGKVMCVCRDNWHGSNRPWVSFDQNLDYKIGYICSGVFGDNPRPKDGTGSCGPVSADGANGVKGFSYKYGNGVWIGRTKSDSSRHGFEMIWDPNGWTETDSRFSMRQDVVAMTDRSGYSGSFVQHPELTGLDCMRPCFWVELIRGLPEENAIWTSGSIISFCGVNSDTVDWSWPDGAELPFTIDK

Structure (SMILES)	IC50 [6]	IC50 [11]	further results
CCC(CC)O[C@@H]1C=C(C(=O)N[C@@H](C(=O)O)C(C)C)C[C@H](N)[C@H]1NC(C)=O	0.0883 µM	0.0967 µM	Activity [1]: inactive; Activity [2]: Active; Activity [3]: inactive; Activity [4]: inactive; Activity [5]: inactive; Activity [7]: inactive; EC50 [8]: 1.31 µM; EC50 [9]: 4.26 µM; CC50 at 48 h [10]: > 1000 µM; Activity [12]: inactive; Activity [13]: Active; Activity [14]: inactive; Activity [15]: inactive
CCC(CC)O[C@@H]1C=C(C(=O)NCc2ccc(C(F)(F)F)cc2)C[C@H](N)[C@H]1NC(C)=O	10.9 µM	8.78 µM	–
CCC(CC)O[C@@H]1C=C(C(=O)Nc2ccc(N3CCOCC3=O)cc2)C[C@H](N)[C@H]1NC(C)=O	1.46 µM	2.27 µM	–
CCC(CC)O[C@@H]1C=C(C(=O)NCC(=O)O)C[C@H](N)[C@H]1NC(C)=O	2.53 µM	2.16 µM	–
CCC(CC)O[C@@H]1C=C(C(=O)NCc2ccc(-c3cccs3)cc2)C[C@H](N)[C@H]1NC(C)=O	7.75 µM	10.9 µM	–
CCC(CC)O[C@@H]1C=C(C(=O)NCc2ccc(OC)cc2)C[C@H](N)[C@H]1NC(C)=O	> 40 µM	> 40 µM	–
CCC(CC)O[C@@H]1C=C(C(=O)N[C@H](C(=O)O)C(C)C)C[C@H](N)[C@H]1NC(C)=O [listing 1 of 2 here]	0.135 µM	0.248 µM	–
CCC(CC)O[C@@H]1C=C(C(=O)O)C[C@H](N)[C@H]1NC(C)=O [OSELTAMIVIR CARBOXYLATE]	–	–	Activity [3]: inactive; Activity [4]: inactive; Activity [5]: inactive; Activity [7]: inactive; EC50 [8]: 0.73 µM; EC50 [9]: 1.35 µM; CC50 at 48 h [10]: > 1000 µM; Activity [12]: inactive; Activity [13]: inactive; Activity [15]: inactive
CCC(CC)O[C@@H]1C=C(C(=O)NCc2ccccc2F)C[C@H](N)[C@H]1NC(C)=O	6.26 µM	14.7 µM	–
CCC(CC)O[C@@H]1C=C(C(=O)NCc2ccc(F)cc2)C[C@H](N)[C@H]1NC(C)=O	0.94 µM	2.78 µM	–
CCC(CC)O[C@@H]1C=C(C(=O)NCc2cc(F)cc(F)c2)C[C@H](N)[C@H]1NC(C)=O	2.22 µM	10.4 µM	–
CCC(CC)O[C@@H]1C=C(C(=O)NCCc2ccccc2F)C[C@H](N)[C@H]1NC(C)=O	3.17 µM	5.12 µM	–
CCC(CC)O[C@@H]1C=C(C(=O)NCc2ccc(-c3ccsc3)cc2)C[C@H](N)[C@H]1NC(C)=O	29.8 µM	> 40 µM	–
C=CCNC(=O)C1=C[C@@H](OC(CC)CC)[C@H](NC(C)=O)[C@@H](N)C1	5.03 µM	0.41 µM	–
CCC(CC)O[C@@H]1C=C(C(=O)NCc2cccc(F)c2)C[C@H](N)[C@H]1NC(C)=O	5.09 µM	11.4 µM	–
CCC(CC)O[C@@H]1C=C(C(=O)NCCN2CCOCC2)C[C@H](N)[C@H]1NC(C)=O	4.24 µM	12.1 µM	–
CCC(CC)O[C@@H]1C=C(C(=O)NCc2ccc(F)cc2Cl)C[C@H](N)[C@H]1NC(C)=O	3.91 µM	19.4 µM	–
CCC(CC)O[C@@H]1C=C(C(=O)NCc2ccc(Br)cc2)C[C@H](N)[C@H]1NC(C)=O	2.07 µM	6.01 µM	–
CCC(CC)O[C@@H]1C=C(C(=O)NCc2ccc(C)cc2)C[C@H](N)[C@H]1NC(C)=O	2.91 µM	11 µM	–
CCC(CC)O[C@@H]1C=C(C(=O)N(C)CCc2cccc(F)c2)C[C@H](N)[C@H]1NC(C)=O	2.65 µM	2.51 µM	–
CCC(CC)O[C@@H]1C=C(C(=O)N[C@@H](C)C(=O)O)C[C@H](N)[C@H]1NC(C)=O	2.2 µM	1.28 µM	–
CCC(CC)O[C@@H]1C=C(C(=O)NCc2ccc(-c3ccccc3)cc2)C[C@H](N)[C@H]1NC(C)=O	0.96 µM	0.99 µM	–
CCC(CC)O[C@@H]1C=C(C(=O)Nc2ccc(F)cc2)C[C@H](N)[C@H]1NC(C)=O	11.7 µM	16.3 µM	–
CCC(CC)O[C@@H]1C=C(C(=O)NCc2ccccc2)C[C@H](N)[C@H]1NC(C)=O	9.87 µM	19.9 µM	–
CCC(CC)O[C@@H]1C=C(C(=O)NCCc2cccc(F)c2)C[C@H](N)[C@H]1NC(C)=O	15.2 µM	32.5 µM	–
CCC(CC)O[C@@H]1C=C(C(=O)N[C@H](C(=O)O)C(C)C)C[C@H](N)[C@H]1NC(C)=O [listing 2 of 2 here]	0.342 µM	0.304 µM	–
CCC(CC)O[C@@H]1C=C(C(=O)N[C@H](C)C(=O)O)C[C@H](N)[C@H]1NC(C)=O	1.35 µM	1.07 µM	–
CCC(CC)O[C@@H]1C=C(C(=O)NCc2cccc(Cl)c2)C[C@H](N)[C@H]1NC(C)=O	3.02 µM	7.86 µM	–
